An excerpt weighted towards active compounds, which were near 4.7% of everything screened.
MrgX1 agonist = agonists of human MrgX1 receptor. actives 0.44% (n = 310,000). B-score at 10 µM. AID 588627. MrgX1-HEK293 cells, Fluo-4 calcium fluorescence, agonist mode; hits give high values;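 active = calcium response B-score plate-corrected fluorescence ratio at least 3 library SD, with starting fluorescence B-score inside 5 SD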
Target sequence (Q96LB2 whole entry, looked up): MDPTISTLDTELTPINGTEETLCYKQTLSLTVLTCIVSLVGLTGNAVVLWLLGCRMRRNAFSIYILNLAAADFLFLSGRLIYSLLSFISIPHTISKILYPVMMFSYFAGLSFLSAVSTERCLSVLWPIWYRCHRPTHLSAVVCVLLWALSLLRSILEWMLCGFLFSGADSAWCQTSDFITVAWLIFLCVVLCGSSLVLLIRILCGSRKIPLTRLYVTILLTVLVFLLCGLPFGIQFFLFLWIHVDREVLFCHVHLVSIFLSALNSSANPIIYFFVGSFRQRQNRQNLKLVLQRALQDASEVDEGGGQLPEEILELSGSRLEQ
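Test system: HEK293 cells stably expressing human MrgX1 receptor; Input: fifteen thousand cells per well; Dosing: compound delivered in addition one of three; Schedule: overnight seeding, then 1 h dark dye loading; Technique: Fluo-4 NW calcium fluorescence; Measure: B-scored fluorescence response ratio; Controls: positive and negative controls per plate.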
MrgX1 antagonist = antagonists of human MrgX1 receptor; Q96LB2; MRGX1-HEK293 calcium flux, Fluo-4, BAM8-22 antagonism; hits give low values; B-score at 10 µM; actives 1.3% (n = 310,000); AID 588676;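 active = calcium-response B-score plate-corrected more than 3 library SD below zero, starting fluorescence within 5 deviations, no agonist response on first addition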;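 note: peak minus trough fluorescence over baseline after final BAM8-22 challenge near maximal dose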
RGS4 block = inhibitors of human RGS4. P49798. HEK293 M3R/RGS4 inducible, Fluo-4 calcium flux; hits give high values; triggered by carbachol at its EC20. B-score at 10 µM. actives 0.45% (n = 310,000). AID 463165;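 active = B-score, a plate-corrected calcium signal, over three deviations above library mean, with baseline fluorescence within five deviations of library mean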;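 note: RGS4 expression induced by doxycycline in cells with stable M3 receptor; B-score is computed from the integrated fluorescence ratio over baseline after carbachol; higher B-score means a larger calcium signal and so more RGS4 inhibition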
Target sequence (P49798 whole entry, looked up): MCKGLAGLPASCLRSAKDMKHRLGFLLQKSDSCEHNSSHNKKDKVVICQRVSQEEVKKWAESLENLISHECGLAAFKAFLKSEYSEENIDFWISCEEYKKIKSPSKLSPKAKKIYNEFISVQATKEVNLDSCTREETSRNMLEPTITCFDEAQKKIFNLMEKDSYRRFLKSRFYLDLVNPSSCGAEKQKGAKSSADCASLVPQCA
RGS4 act = potentiators or activators of RGS4; HEK293 M3R/inducible RGS4, carbachol calcium flux Fluo4; hits give low values; B-score at 10 µM; actives 0.92% (n = 310,000); AID 463111;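 active = B-score of the integrated calcium signal more than 4 SD below the library mean, with starting fluorescence not abnormally high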;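 note: negative B-score means reduced calcium response which marks RGS4 activation or potentiation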
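Reagent: ECmax carbachol challenge; Test system: M3R-expressing HEK293 line, RGS4 induced by doxycycline; Schedule: overnight RGS4 induction, 30 min dye load 37 °C, 20 min compound RT; Detection: calcium dye Fluo4 fluorescence; Read-out: Agonist-evoked peak-minus-minimum fluorescence over baseline, integrated ratio, B score.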
MrgX1 allo act = human MrgX1 positive allosteric modulation, primary screen; MrgX1-HEK293, Fluo-4 calcium flux, FDSS; hits give high values; B-score at 10 µM; actives 0.63% (n = 310,000); AID 588675;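 active = plate-corrected calcium response at least 3 library SD above typical, normal starting fluorescence, not activating the receptor alone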;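 note: compound read alongside a low EC10 to EC30 dose of BAM8-22 agonist; peak minus trough fluorescence over baseline measured at the second addition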
Cl transport mod = modulators of human KCC2 chloride dependent transport; Q9H2X9; KCC2 cells, thallium flux FluoZin-2 fluorescence; B-score of Tl+ flux slope (higher = more flux/activation; lower = inhibition) at 10 µM; actives 2.2% (n = 190,000); AID 1456;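 active = thallium flux slope and its plate-corrected score both differing from the plate sample mean at a set confidence after two filtering rounds, in either direction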;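 note: slope of fluorescence scaled to starting intensity during 10 to 20 s after thallium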
RGS4 inh valid = RGS4 inhibitor validation | shares compounds with RGS4 block | HEK293 M3R/RGS4, carbachol calcium Fluo-4 fluorescence; carbachol added at its EC20; 0 = buffer wells, 100 = carbachol control | calcium response, % at 10 µM | actives 65% (n = 1,700) | AID 492999;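 active = duplicate-averaged calcium response above the buffer-only control mean plus 5 SD of those controls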;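 note: integrated fluorescence ratio F max minus min over baseline F0; higher response in RGS4-induced cells means RGS4 inhibition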
RGS4 uninduced = non-induced cell nonspecific activity of RGS4 inhibitors; shares compounds with RGS4 block; AID 493000; HEK293 M3R non-induced, carbachol calcium Fluo-4; submaximal (EC20) carbachol stimulus; buffer wells 0%, carbachol control wells 100%; actives 20% (n = 1,900); activity (percent), % at 10 µM; call rule not given here;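 note: RGS4 induction absent so cells express M3R without RGS4; higher means more calcium signal and flags a non-specific hit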
M3R basal Ca ctr = signal in non-induced cells without carbachol, RGS4 inhibitor counter-screen | HEK293 M3R/RGS4 non-induced, Fluo-4 calcium, no carbachol; normalised: buffer wells 0%, carbachol wells 100% | shares compounds with RGS4 block | calcium response (agonist-mode artifact), % at 10 µM | actives 22% (n = 1,900);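 active = duplicate-averaged calcium rise in uninduced cells above buffer wells' mean plus 5 SD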
* hit, by the source's call; i = inactive; x = no result given.

SMILES | MrgX1 agonist | MrgX1 antagonist | RGS4 block | RGS4 act | MrgX1 allo act | Cl transport mod | RGS4 inh valid | RGS4 uninduced | M3R basal Ca ctr
CCOc1cccc(-c2c(C(=O)N/N=C/c3sccc3C)nnn2-c2nonc2N)c1 | i | i | i | i | i | x | x | i | i
CC(=O)OCCNc1cc(Sc2nc3ccccc3[nH]2)c2nonc2c1[N+](=O)[O-] | i | i | 15* | i | i | -0.59 | 6.5%* | i | i
NC[C@@H]1O[C@H](C23CC4CC(CC(C4)C2)C3)Cc2c1ccc(O)c2O | i | i | 10* | i | i | -0.63 | 10%* | i | i
CSCCC(NS(=O)(=O)c1ccccc1F)C(=O)N1CCCCCCC1 (centres undefined) | i | i | i | i | i | x | x | x | x
CN(CC(=O)Nc1ccc(OC(F)(F)F)cc1)C1CCCCC1 | i | i | i | i | i | 0.15 | x | x | x
CCOC(=O)c1cc(C(=O)OCC)c(=O)[nH]c1SCc1ccccc1 | i | i | i | i | i | x | x | x | x
CCOc1ccc(S(=O)(=O)N2CCCCC2)cc1NC(=O)c1c(CC)noc1C | i | i | i | i | i | x | x | x | x
CCCOc1ccc(/C=c2\sc3ncnn3c2=O)cc1 | i | i | 5.8* | i | i | 0.013 | 9.0%* | 49%* | 14%*
COc1ccc2[nH]c(=O)c(CN(C3CCCCC3)C(c3nnnn3Cc3ccco3)C(C)C)cc2c1 (centres undefined) | i | -4.5* | 7.6* | i | i | -0.18 | 7.5%* | i | 24%*
Cc1ccc(-c2csc(NC(=O)c3ccco3)n2)cc1C | i | i | 25* | i | i | x | 56%* | 34%* | i
Clc1ncccc1OCc1ccccc1 | i | i | i | i | i | x | x | x | x
O=S1(=O)NC(C2CC2c2ccccc2)CCO1 (centres undefined) | i | i | i | i | i | x | x | x | x
CN(Cc1cnccn1)C(=O)CC1C(=O)NCCN1Cc1ccc(F)cc1Cl (centres undefined) | i | i | 4.8* | i | i | x | i | i | 82%*
S=C(Nc1ccc(Cl)cc1)NC1CC2CCC(C1)N2Cc1ccccc1 (centres undefined) | i | i | i | i | i | -0.59 | x | x | x
Cc1cccc(NC(=S)NNC(=O)c2csc3c2CCCC3)c1 | i | i | 6.2* | i | i | 21* | 20%* | 54%* | i
Cc1cc(S(=O)(=O)Nc2ccc3cn[nH]c3c2)c(C)cc1Cl | i | i | 15* | i | i | x | 30%* | i | i
O=S(=O)(Nc1ccc(O)c2ccccc12)c1cccs1 | i | i | 8.1* | i | i | x | 37%* | i | i
O=c1nc(N2CCCC2)nc(Nc2ccccc2)[nH]1 | i | i | i | i | i | 0.26 | i | i | i
Cc1cc(OCC(=O)NCCCN2CCOCC2)c2c(C)cc(=O)oc2c1 | i | i | i | i | i | x | x | x | x
O=C1/C(=C\c2ccc(O)cc2)SC(=S)N1Cc1ccccc1 | i | i | 8.1* | i | i | x | 14%* | i | 28%*
C=CCNC(=O)/C(C#N)=C/c1ccc(OS(=O)(=O)c2ccc(C)cc2)c(OC)c1 | i | i | 4.8* | i | i | 0.054 | 14%* | i | i
CN(CC(O)CON=C1c2ccccc2-c2ccccc21)S(=O)(=O)c1ccc(Br)cc1 (centres undefined) | i | i | i | i | i | -0.56 | x | x | x
O=c1c2ccccc2nc2n1CCS2(=O)=O | i | i | 6.2* | i | i | -0.034 | 26%* | i | i
COC(=O)c1ccccc1NC(=S)NC(=O)COc1ccccc1 | i | i | i | i | i | x | x | x | x
O=C1Nc2ccccc2C1=Nc1cccc(Cl)c1 | 51* | i | 41* | i | i | x | 28%* | 54%* | 16%*
SMILES | MrgX1 agonist | MrgX1 antagonist | RGS4 block | RGS4 act | MrgX1 allo act | Cl transport mod | RGS4 inh valid | RGS4 uninduced | M3R basal Ca ctr
Cc1ccc(-c2csc(NC(=O)C3=COCCO3)n2)cc1 | i | i | i | i | i | -0.83 | i | i | i
O=C1CCCN1CCCNS(=O)(=O)c1ccc(Br)cc1 | i | i | i | i | i | -0.0038 | x | x | x
COc1cc2cc(/C=C/C(=O)c3ccco3)c(Cl)nc2cc1OC | i | i | 8.1* | i | i | -1 | 16%* | i | 20%*
O=C(/C=C/c1cccc([N+](=O)[O-])c1)n1cnc2ccccc21 | x | x | 7.9* | i | x | -0.21 | 19%* | i | i
CC(=O)C(Cl)C(=O)Nc1ccccc1 (centres undefined) | x | x | x | x | x | 1.5 | x | x | x
Cc1ccc(N2C(=O)Cc3ccccc3C2=O)cc1 | i | i | i | i | i | x | i | i | i
O=[N+]([O-])c1cnc2ccccc2c1 | i | i | i | i | i | 0.75 | x | x | x
COc1ccccc1N1CCN(C2CCCN(C(=O)c3cccc(-c4ccco4)c3)C2)CC1 (centres undefined) | i | i | i | i | i | x | x | x | x
